Calls of active or inactive are those of the source. No cut-off for these calls is given here.
Tests used:
[1] = test system: KB; test: Cytotoxicity against human KB cells after 48 hrs by MTT assay; assay type: cell-based
In short: (§1)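 KB and KB-C2 cells grown in DMEM with 10% FBS, with KB-C2 maintained with 2 µg/mL colchicine. 5 × 10^3 cells/well were preincubated 24 h, then exposed 48 h at 37 °C, 5% CO2 to graded concentrations (DMSO final <0.5%). MTT read-out. IC50 was the concentration giving 50% of vehicle-control absorbance. Mean ± SE of 3–4 experiments.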

[2] = Cytotoxicity against human colchicine-resistant KBC2 cells after 48 hrs by MTT assay; assay type: cell-based; conditions: KB-C2, 48 h; in short: as §1
[3] = Cytotoxicity against human colchicine-resistant KBC2 cells in presence of 2.5 uM colchicine after 48 hrs by MTT assay; assay type: cell-based; conditions: KB-C2, 48 h
In short: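 Colchicine-resistant KB-C2 cells, maintained in DMEM/10% FBS with 2 µg/mL colchicine. Seeded at 5 × 10^3 cells/well, preincubated 24 h, then given graded test concentrations (DMSO final <0.5%) together with 2.5 µM colchicine for 48 h at 37 °C, 5% CO2. MTT read-out. IC50 was 50% of vehicle-control absorbance. Mean ± SE, 3–4 experiments.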

[4] = test system: K562; test: Cytotoxicity against human K562 cells after 48 hrs by MTT assay; assay type: cell-based; conditions: K562, 48 h
In short: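 K562 leukemia cells, 1 × 10^4 cells/well in medium with 10% FBS, preincubated 24 h. Test samples were then added at various concentrations (DMSO final <0.5%) for 48 h at 37 °C, 5% CO2. MTT assay. IC50 was 50% absorbance relative to vehicle controls. Mean ± SE from 3–4 experiments.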

[5] = Cytotoxicity against human doxorubicin-resistant K562/Adr cells after 48 hrs by MTT assay; assay type: cell-based
In short: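 Doxorubicin-resistant K562/Adr cells, maintained in RPMI1640/10% FBS containing 0.5 µM doxorubicin. Seeded at 1 × 10^4 cells/well, preincubated 24 h, then incubated 48 h at 37 °C, 5% CO2 with graded test concentrations (DMSO final <0.5%). MTT read-out. IC50 was 50% of vehicle-control absorbance. Mean ± SE, 3–4 experiments.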

[6] = Cytotoxicity against human doxorubicin-resistant K562/Adr cells in presence of 1 uM doxorubicin after 48 hrs by MTT assay; assay type: cell-based
[7] = test system: MCF7; test: Cytotoxicity against human MCF7 cells after 48 hrs by MTT assay; assay type: cell-based; conditions: MCF7, 48 h
In short: (§2)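 MCF7 or COLO205 cells in RPMI1640 with 10% FBS, seeded at 5 × 10^3 cells and preincubated 24 h. Graded concentrations (DMSO final <0.5%) were then applied for 48 h at 37 °C, 5% CO2. Proliferation read by MTT. IC50 was the concentration halving absorbance versus vehicle-treated controls. Mean ± SE of 3–4 experiments.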

[8] = test system: COLO 205; test: Cytotoxicity against human COLON205 cells after 48 hrs by MTT assay; assay type: cell-based; conditions: COLO 205, 48 h; in short: as §2
[9] = test system: MDR; test: Reversal of MDR against KBC2 cells assessed as reduction in cytotoxicity of colchicine at 5 ug/ml; assay type: functional, cell-based; conditions: Homo sapiens

## CC(=O)O[C@@H]1CC[C@]2(C)[C@H]3CC[C@@H]4[C@@H]([C@]5(C)CC[C@H](C(C)(C)O)O5)CC[C@@]4(C)[C@]3(C)CC[C@H]2C1(C)C
[1]
  IC50: 44.8 µM
[2]
  IC50: 89.6 µM
[3]
  IC50: 43.6 µM
[4]
  IC50: 41.6 µM
[5]
  IC50: 50.5 µM
[6]
  IC50: 68.3 µM
[7]
  IC50: 47.5 µM
[8]
  IC50: 54.2 µM

## CC(C)(O)[C@H]1CC[C@@](C)([C@H]2CC[C@]3(C)[C@@H]2CC[C@@H]2[C@@]4(C)CC[C@@H](OC(=O)CC(=O)O)C(C)(C)[C@@H]4CC[C@]23C)O1
[1]
  IC50: 60.8 µM
[2]
  IC50: 69.6 µM
[3]
  IC50: 65.5 µM
[4]
  IC50: 57.5 µM
[5]
  IC50: 47.2 µM
[6]
  IC50: 42.5 µM
[7]
  IC50: 64.1 µM
[8]
  IC50: 55.6 µM

## C=C(C)[C@@H](O)CC[C@](C)(O)[C@H]1CC[C@]2(C)[C@@H]1CC[C@@H]1[C@@]3(C)CCC(=O)C(C)(C)[C@@H]3CC[C@]12C
[1]
  IC50: 70.2 µM
[2]
  IC50: 78.5 µM
[3]
  IC50: 29.8 µM
[4]
  IC50: 40.2 µM
[5]
  IC50: 35.9 µM
[6]
  IC50: 50.4 µM
[7]
  IC50: 73.1 µM
[8]
  IC50: 58.8 µM

## CC(=O)O[C@@H]1C[C@@H]2[C@@]3(C)CC[C@@H](O)C(C)(C)[C@@H]3CC[C@@]2(C)[C@]2(C)CC[C@H]([C@]3(C)CC[C@H](C(C)(C)O)O3)[C@@H]12
[1]
  IC50: 36.5 µM
[2]
  IC50: 25.7 µM
[3]
  IC50: 3.5 µM
[4]
  IC50: 27.5 µM
[5]
  IC50: 15.4 µM
[6]
  IC50: 15.3 µM
[7]
  IC50: 34.2 µM
[8]
  IC50: 36.7 µM

## CC(=O)O[C@@H]1C[C@@H]2[C@@]3(C)CC[C@@H](OC(C)=O)C(C)(C)[C@@H]3CC[C@@]2(C)[C@]2(C)CC[C@H]([C@]3(C)CC[C@H](C(C)(C)O)O3)[C@@H]12
[1]
  IC50: 35.1 µM
[2]
  IC50: 62.2 µM
[3]
  IC50: 3 µM
[4]
  IC50: 26.2 µM
[5]
  IC50: 33.2 µM
[6]
  IC50: 23.9 µM
[7]
  IC50: 78.4 µM
[8]
  IC50: 58 µM

## COC(=O)CC(=O)O[C@@H]1CC[C@]2(C)[C@H]3CC[C@@H]4[C@@H]([C@]5(C)CCC(=O)O5)CC[C@@]4(C)[C@]3(C)CC[C@H]2C1(C)C
[1]
  IC50: 58 µM
[2]
  IC50: 30.4 µM
[3]
  IC50: 3.3 µM
[4]
  IC50: 47.2 µM
[5]
  IC50: 56.1 µM
[6]
  IC50: 26.5 µM
[7]
  IC50: > 100 µM
[8]
  IC50: > 100 µM

## CC(C)(O)[C@H]1CC[C@@](C)([C@H]2CC[C@]3(C)[C@@H]2CC[C@@H]2[C@@]4(C)CC[C@@H](O)C(C)(C)[C@@H]4CC[C@]23C)O1
[1]
  IC50: 43.4 µM
[2]
  IC50: 55.3 µM
[3]
  IC50: 28.6 µM
[4]
  IC50: 48.5 µM
[5]
  IC50: 73.9 µM
[6]
  IC50: 45.2 µM
[7]
  IC50: 57.9 µM

## C=C1CC[C@]2(C)CC[C@]3(C)[C@H](CC[C@@H]4[C@@](C)(CCC(=O)O)[C@H](C(=C)C)CC[C@]43C)[C@@H]2[C@H]1C
[1]
  IC50: > 100 µM
[2]
  IC50: > 100 µM
[3]
  IC50: > 100 µM
[4]
  IC50: > 100 µM
[5]
  IC50: > 100 µM
[6]
  IC50: > 100 µM
[7]
  IC50: > 100 µM
[8]
  IC50: > 100 µM

## C=C(C)[C@@H]1CC[C@]2(C)[C@H](CCC3=C4CC(C)(C)CC[C@]4(C)CC[C@]32C)[C@@]1(C)CCC(=O)O
[1]
  IC50: 27.5 µM
[2]
  IC50: 58 µM
[3]
  IC50: 36.3 µM
[4]
  IC50: 28 µM
[5]
  IC50: 25.9 µM
[6]
  IC50: 24.8 µM
[7]
  IC50: 37.4 µM
[8]
  IC50: 38.1 µM

## COC(=O)CC(=O)O[C@@H]1CC[C@]2(C)[C@H]3CC[C@@H]4[C@@H]([C@]5(C)CC[C@H](C(C)(C)O)O5)CC[C@@]4(C)[C@]3(C)CC[C@H]2C1(C)C
[1]
  IC50: 64.2 µM
[2]
  IC50: 87 µM
[3]
  IC50: 13.6 µM
[4]
  IC50: 35.4 µM
[5]
  IC50: 31.1 µM
[6]
  IC50: 41.1 µM
[7]
  IC50: 63.6 µM
[8]
  IC50: 57.2 µM

## C=C(C)[C@@H]1CC[C@]2(C(=O)O)CC[C@]3(C)[C@H](CC[C@@H]4[C@@]5(C)CCC(=O)C(C)(C)[C@@H]5CC[C@]43C)[C@@H]12 [BETUNOLIC ACID]
[1]
  IC50: 3.8 µM
[2]
  IC50: 2.3 µM
[3]
  IC50: 0.64 µM
[4]
  IC50: 16.1 µM
[5]
  IC50: 73.5 µM
[6]
  IC50: 48.4 µM
[7]
  IC50: 49 µM
[8]
  IC50: 36.8 µM

## CC1(C)[C@H](O)CC[C@]2(C)[C@H]3CC[C@@H]4[C@@H]([C@]5(C)CCC(=O)O5)CC[C@@]4(C)[C@]3(C)CC[C@@H]12 [CABRALEAHYDROXYLACTONE]
[1]
  IC50: > 100 µM
[2]
  IC50: > 100 µM
[3]
  IC50: 20.6 µM
[4]
  IC50: > 100 µM
[5]
  IC50: > 100 µM
[6]
  IC50: > 100 µM
[7]
  IC50: > 100 µM
[8]
  IC50: > 100 µM

## CC1(C)C(=O)CC[C@]2(C)[C@H]3CC[C@@H]4[C@@H]([C@]5(C)CCC(=O)O5)CC[C@@]4(C)[C@]3(C)CC[C@@H]12 [CABRALELACTONE]
[1]
  IC50: 63.5 µM
[2]
  IC50: > 100 µM
[3]
  IC50: 28.5 µM
[4]
  IC50: > 100 µM
[5]
  IC50: > 100 µM
[6]
  IC50: > 100 µM
[7]
  IC50: 97.9 µM
[8]
  IC50: > 100 µM

## CC(C)(O)[C@@H]1CC[C@@](C)([C@H]2CC[C@]3(C)[C@@H]2CC[C@@H]2[C@@]4(C)CCC(=O)C(C)(C)[C@@H]4CC[C@]23C)O1 [CABRALEONE]
[1]
  IC50: > 100 µM
[2]
  IC50: > 100 µM
[3]
  IC50: 62.4 µM
[4]
  IC50: > 100 µM
[5]
  IC50: > 100 µM
[6]
  IC50: > 100 µM
[7]
  IC50: > 100 µM
[8]
  IC50: > 100 µM

## CC(C)=CCC[C@](C)(O)[C@H]1CC[C@]2(C)[C@@H]1CC[C@@H]1[C@@]3(C)CCC(=O)C(C)(C)[C@@H]3CC[C@]12C [DIPTEROCARPOL]
[1]
  IC50: > 100 µM
[2]
  IC50: > 100 µM
[3]
  IC50: 38.2 µM
[4]
  IC50: > 100 µM
[5]
  IC50: > 100 µM
[6]
  IC50: > 100 µM
[7]
  IC50: > 100 µM
[8]
  IC50: > 100 µM

## CC(C)(O)[C@H]1CC[C@@]2(C)C1CC[C@]1(C)[C@@H]2CC[C@@H]2[C@@]3(C)CCC(=O)C(C)(C)[C@@H]3CC[C@]21C (stereo not given in full) [HYDROXYHOPANONE]
[1]
  IC50: > 100 µM
[2]
  IC50: > 100 µM
[3]
  IC50: > 100 µM
[4]
  IC50: > 100 µM
[5]
  IC50: > 100 µM
[6]
  IC50: > 100 µM
[7]
  IC50: > 100 µM
[8]
  IC50: 77.1 µM

## COC(=O)CC(=O)O[C@@H]1CC[C@]2(C)[C@H]3C[C@@H](OC(C)=O)[C@@H]4[C@@H]([C@]5(C)CC[C@H](C(C)(C)O)O5)CC[C@@]4(C)[C@]3(C)CC[C@H]2C1(C)C [METHYL PAPYRIFERATE]
[1]
  IC50: 33.8 µM
[2]
  IC50: 31.1 µM
[3]
  IC50: 3.7 µM
[4]
  IC50: 32.6 µM
[5]
  IC50: 36.8 µM
[6]
  IC50: 10.6 µM
[7]
  IC50: 48.9 µM
[8]
  IC50: 49.6 µM
[9]
  Activity: Active

## C=C(C)[C@@H]1CC[C@]2(C)[C@H](CC[C@@H]3[C@@H]([C@]4(C)CC[C@H](C(C)(C)O)O4)CC[C@]32C)[C@@]1(C)CCC(=O)OC [METHYL SHOREATE]
[1]
  IC50: 66.6 µM
[2]
  IC50: 93.5 µM
[3]
  IC50: 20.1 µM
[4]
  IC50: 45.3 µM
[5]
  IC50: 50.9 µM
[6]
  IC50: 47.1 µM
[7]
  IC50: 59.7 µM
[8]
  IC50: 67.7 µM

## CC(C)(O)[C@H]1CC[C@@](C)([C@H]2CC[C@]3(C)[C@@H]2CC[C@@H]2[C@@]4(C)CCC(=O)C(C)(C)[C@@H]4CC[C@]23C)O1 [OCOTILLONE]
[1]
  IC50: > 100 µM
[2]
  IC50: > 100 µM
[3]
  IC50: 64.2 µM
[4]
  IC50: > 100 µM
[5]
  IC50: > 100 µM
[6]
  IC50: > 100 µM
[7]
  IC50: > 100 µM
[8]
  IC50: > 100 µM

## CC(=O)O[C@@H]1C[C@@H]2[C@@]3(C)CC[C@@H](OC(=O)CC(=O)O)C(C)(C)[C@@H]3CC[C@@]2(C)[C@]2(C)CC[C@H]([C@]3(C)CC[C@H](C(C)(C)O)O3)[C@@H]12 [PAPYRIFERIC ACID]
[1]
  IC50: 47.8 µM
[2]
  IC50: 66 µM
[3]
  IC50: 60.1 µM
[4]
  IC50: 47.6 µM
[5]
  IC50: 42.5 µM
[6]
  IC50: 34.5 µM
[7]
  IC50: 71.7 µM
[8]
  IC50: 52.2 µM
